Laboratory results reported in ChEMBL document CHEMBL1125376, “Class III antiarrhythmic activity of novel substituted 4-[(methylsulfonyl)amino]benzamides and sulfonamides” (J Med Chem, 1992).
“And” between values parts separate entries of the source, which are not always exact repeats. Equal entries are not always repeated. One block for each molecule: values may come before it.

Key:
Canis familiaris [1] = species: Canis familiaris; experiment: Effect on the transmembrane potential of dog Purkinje fibers paced at a basic cycle length of stimulation of 300 ms, repolarization time to -60 mV; assay type: functional; conditions: Canis lupus familiaris; Purkinje fiber
Method in brief: (§1)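 Purkinje fiber bundles were taken from pentobarbital-anesthetized mongrel dogs. They were superfused at 37.5-38.0 °C with Tyrode's (mM: NaCl 138, KCl 4, CaCl2 2, NaHCO3 24, MgCl2 0.5, Na2HPO4 1.8, dextrose 5) gassed with 95% O2-5% CO2, pH 7.3-7.4. Stimulation used 2.0 ms pulses at twice threshold. Fibers were equilibrated ≥1 h before drug. Action potentials were recorded at 4-6 sites and averaged per fiber.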

Canis familiaris [2] = species: Canis familiaris; experiment: Effect on the transmembrane potential of dog Purkinje fibers paced at a basic cycle length of stimulation of 1000 ms, repolarization time to -60 mV; assay type: functional; conditions: Canis lupus familiaris; Purkinje fiber; method in brief: as §1
[3] = Maximum rate of depolarization of the upstroke of the action potential at 3 uM concentration; parameters: unit not given beside the values
Method in brief: (§2)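 Purkinje fiber bundles from pentobarbital-anesthetized mongrel dogs, superfused at 37.5-38.0 °C with Tyrode's solution (95% O2-5% CO2, pH 7.3-7.4). Stimulation with 2.0 ms square pulses at 2× threshold. Fibers equilibrated at least 1 h before drug. Action potentials recorded at four to six sites, control vs drug, and averaged per fiber.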

Canis familiaris [4] = species: Canis familiaris; experiment: Effect on the transmembrane potential of dog Purkinje fibers paced at a basic cycle length of stimulation of 1000 ms, repolarization time to -60 mV at 3 uM concentration; assay type: functional; conditions: Canis lupus familiaris, Purkinje fiber; method in brief: as §1
Canis familiaris [5] = species: Canis familiaris; experiment: Effect on the transmembrane potential of dog Purkinje fibers paced at a basic cycle length of stimulation of 300 ms, repolarization time to -60 mV at 3 uM concentration; assay type: functional; conditions: Canis lupus familiaris, Purkinje fiber; method in brief: as §1
Canis familiaris [6] = experiment: Effect on atrial conduction time, after intravenous administration in open-chest anesthetized dogs at dose of 5.0 mg/kg; assay type: functional, Canis lupus familiaris, Cardiac atrium
Canis familiaris [7] = experiment: Effect on ventricular conduction time, after intravenous administration in open-chest anesthetized dogs at dose of 5.0 mg/kg; assay type: functional, Canis lupus familiaris, Cardiac ventricle
Canis familiaris [8] = experiment: Effect on ventricular effective refractory period, after intravenous administration in open-chest anesthetized dogs at dose of 1.0 mg/kg; assay type: functional, Canis lupus familiaris, Cardiac ventricle
Method in brief: (§3)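 Mongrel dogs, pentobarbital-anesthetized (30 mg/kg iv plus 5 mg/kg per h), open chest. Compound given iv. Atrial and ventricular effective refractory periods and conduction times measured during pacing at 300 ms, along with heart rate and mean arterial pressure. Two doses per compound, chosen from dose-response runs. Values are % change from predrug, mean ± SE.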

Canis familiaris [9] = experiment: Effect on ventricular effective refractory period, after intravenous administration in open-chest anesthetized dogs at dose of 5.0 mg/kg; assay type: functional, Canis lupus familiaris, Cardiac ventricle; method in brief: as §3
Canis familiaris [10] = experiment: Effect on atrial effective refractory period, after intravenous administration in open-chest anesthetized dogs at dose of 1.0 mg/kg; assay type: functional, Canis lupus familiaris, Cardiac atrium
Canis familiaris [11] = experiment: Effect on atrial effective refractory period, after intravenous administration in open-chest anesthetized dogs at dose of 5.0 mg/kg; assay type: functional, Canis lupus familiaris, Cardiac atrium
Canis familiaris [12] = experiment: Effect on heart rate, after intravenous administration in open-chest anesthetized dogs at dose of 1.0 mg/kg; assay type: functional, Canis lupus familiaris
Canis familiaris [13] = experiment: Effect on heart rate, after intravenous administration in open-chest anesthetized dogs at dose of 5.0 mg/kg; assay type: functional, Canis lupus familiaris
Canis familiaris [14] = experiment: Effect on mean arterial pressure, after intravenous administration in open-chest anesthetized dogs at dose of 1.0 mg/kg; assay type: functional, Canis lupus familiaris, Artery
Canis familiaris [15] = experiment: Effect on mean arterial pressure, after intravenous administration in open-chest anesthetized dogs at dose of 5.0 mg/kg; assay type: functional, Canis lupus familiaris, Artery
Canis familiaris [16] = experiment: Effect on ventricular conduction time, after intravenous administration in open-chest anesthetized dogs at dose of 1.0 mg/kg; assay type: functional, Canis lupus familiaris, Cardiac ventricle
Canis familiaris [17] = experiment: Effect on atrial conduction time, after intravenous administration in open-chest anesthetized dogs at dose of 1.0 mg/kg; assay type: functional, Canis lupus familiaris, Cardiac atrium
[18] = (§4) Maximum rate of depolarization of the upstroke of the action potential at 3 uM; method in brief: as §2
[19] = as §4; method in brief: as §2; remark: listed apart in the source
Canis familiaris [20] = species: Canis familiaris; experiment: Effect on the transmembrane potential of dog Purkinje fibers paced at a basic cycle length of stimulation of 300 ms, repolarization time to -60 mV at 0.3 uM concentration; assay type: functional; conditions: Canis lupus familiaris, Purkinje fiber; method in brief: as §1
Canis familiaris [21] = species: Canis familiaris; experiment: Effect on the transmembrane potential of dog Purkinje fibers paced at a basic cycle length of stimulation of 1000 ms, repolarization time to -60 mV at 0.3 uM concentration; assay type: functional; conditions: Canis lupus familiaris, Purkinje fiber; method in brief: as §1
Canis familiaris [22] = species: Canis familiaris; experiment: Effect on the transmembrane potential of dog Purkinje fibers paced at a basic cycle length of stimulation of 1000 ms, repolarization time to -60 mV at 3 uM; assay type: functional; conditions: Canis lupus familiaris, Purkinje fiber; method in brief: as §1
Canis familiaris [23] = species: Canis familiaris; experiment: Effect on transmembrane potential of dog Purkinje fibers paced at a basic cycle length of stimulation of 300 ms, repolarization time to -60 mV at 3 uM; assay type: functional; conditions: Canis lupus familiaris, Purkinje fiber; method in brief: as §1
Canis familiaris [24] = experiment: Prodrug ventricular fibrillation threshold(VFT) in open-chest anesthetized dogs(Control = 8+/-1) at a dose of 2.5 mg/kg iv; assay type: functional, Canis lupus familiaris, Cardiac ventricle

SMILES: CN(CCN(C)c1ccc2ccccc2n1)C(=O)c1ccc(NS(C)(=O)=O)cc1
APD60 (Canis familiaris [1]): 17
APD60 (Canis familiaris [2]): 36

Vmax [3]: -5 and -3
SMILES: CN(CCN(C)c1nc2ccccc2n1C)C(=O)c1ccc(NS(C)(=O)=O)cc1.Cl
APD60 (Canis familiaris [4]): 65
APD60 (Canis familiaris [5]): 17
Change (Canis familiaris [6]): -3%
Change (Canis familiaris [7]): -6%
Change (Canis familiaris [8]): 10%
Change (Canis familiaris [9]): 24%
Change (Canis familiaris [10]): 18%
Change (Canis familiaris [11]): 44%
Change (Canis familiaris [12]): -6%
Change (Canis familiaris [13]): -27%
Change (Canis familiaris [14]): 5%
Change (Canis familiaris [15]): -1%
Change (Canis familiaris [16]): -1%
Change (Canis familiaris [17]): -1%

SMILES: Cl.Cn1c(N2CCN(S(=O)(=O)c3ccc(NS(C)(=O)=O)cc3)CC2)nc2ccccc21
APD60 (Canis familiaris [4]): 57
APD60 (Canis familiaris [5]): 36
Change (Canis familiaris [6]): -3%
Change (Canis familiaris [7]): 2%
Change (Canis familiaris [8]): 13%
Change (Canis familiaris [9]): 25%
Change (Canis familiaris [10]): 22%
Change (Canis familiaris [11]): 40%
Change (Canis familiaris [12]): -17%
Change (Canis familiaris [13]): -37%
Change (Canis familiaris [14]): 2%
Change (Canis familiaris [15]): 3%
Change (Canis familiaris [16]): -4%
Change (Canis familiaris [17]): 3%

SMILES: CN(CCN(C)S(=O)(=O)c1ccc(NS(C)(=O)=O)cc1)c1ncc2ccccc2n1
APD60 (Canis familiaris [1]): 18
APD60 (Canis familiaris [2]): 29

SMILES: CS(=O)(=O)Nc1ccc(S(=O)(=O)N2CCNc3nc4ccccc4n3CC2)cc1
APD60 (Canis familiaris [1]): 24
APD60 (Canis familiaris [2]): 42

SMILES: CNc1nc2ccccc2n1CCN(C)S(=O)(=O)c1ccc(NS(C)(=O)=O)cc1
APD60 (Canis familiaris [1]): 28
APD60 (Canis familiaris [2]): 47

Vmax [18]: 11
Vmax [19]: 13
SMILES: CN(CCN(C)S(=O)(=O)c1ccc(NS(C)(=O)=O)cc1)c1nc2ccccc2n1C.Cl
APD60 (Canis familiaris [20]): 24
APD60 (Canis familiaris [21]): 46
APD60 (Canis familiaris [22]): 57
APD60 (Canis familiaris [23]): 40
VFT (Canis familiaris [24]): 8 and 24

SMILES: CN(CCN(C)S(=O)(=O)c1ccc(NS(C)(=O)=O)cc1)c1ccc2ccccc2n1
APD60 (Canis familiaris [1]): 20
APD60 (Canis familiaris [2]): 46
